Screening data: PubChem, Broad Institute
CASP6 VEID inh: caspase-6 (human) enzyme inhibition; purified caspase-6, Z-VEID-R110 cleavage fluorescence; inhibition, % at 12.5 µM; 0.53% of 350,000 active; AID 686996;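 active = mean inhibition across replicates at least about 35%, with every replicate also reaching that limit, limit read from the data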
Target sequence (P55212 24-179 limits assumed): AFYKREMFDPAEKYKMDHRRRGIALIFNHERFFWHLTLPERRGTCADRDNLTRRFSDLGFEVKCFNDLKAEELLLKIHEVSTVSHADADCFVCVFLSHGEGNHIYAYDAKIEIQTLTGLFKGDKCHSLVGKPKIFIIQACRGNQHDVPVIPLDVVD
Target sequence (P55212 194-293 limits assumed): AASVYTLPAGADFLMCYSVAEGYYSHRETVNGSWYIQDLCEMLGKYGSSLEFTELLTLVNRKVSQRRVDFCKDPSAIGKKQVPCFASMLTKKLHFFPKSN
Ecoli rRNA inh: selective bacterial rRNA inhibition in E. coli; 1.6% of 350,000 active; E. coli WT GFP vs humanized-ribosome RFP mutants, fluorescence, 24 h; active compounds read low; DMSO median 0, no signal -100; GFP signal change (wild-type ribosome), % (no concentration beside the values);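 active = significant combined selectivity score with lowered wild-type GFP, culture density cut under 30%, mutant RFP and density less affected; inactive = any of these conditions unmet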
PGC1a acetyl inh: lowers PGC1a acetylation signal in U2OS cells. AlphaScreen anti-acetyl-lysine; with virally co-expressed GCN5 acetyltransferase. inhibition, % at 15.6 µM. 0.17% of 350,000 active;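 active = every replicate shows inhibition of at least 40%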
ERAP1 inh: inhibitors of human ERAP1 aminopeptidase | Q9NZ08 | recombinant ERAP1, Leu-AMC fluorescence, 60 min | inhibition, % at 10.7 µM | 0.15% of 340,000 active;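 active = mean replicate inhibition of at least 30%, or all replicates individually reaching that 30% level; inactive = mean below 30% and not every replicate reaching it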
ARNT TACC3 PPI: ARNT/TACC3 interaction disruption | AlphaScreen His-ARNT PAS-B/GST-TACC3 binding, luminescence; TACC3 fragment carries E629A point mutation | inhibition, % at 9.99 µM | 0.66% of 390,000 active | AID 623870;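 active = mean inhibition of replicates at least 50% and at least half of replicates each reaching 50%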
S100A4 inh HTS: inhibitors of human S100A4 binding to myosin IIA peptide. S100A4/TAMRA-MyoIIA peptide fluorescence polarization. 0.14% of 360,000 active. inhibition, % at 10.7 µM. AID 652163;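 active = mean inhibition of at least 70% across replicates, with every replicate also reaching that level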
Target sequence (P26447 whole entry, looked up): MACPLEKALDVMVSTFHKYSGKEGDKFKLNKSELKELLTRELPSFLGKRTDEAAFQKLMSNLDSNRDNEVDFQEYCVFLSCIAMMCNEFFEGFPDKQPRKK
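Test system – S100A4 monomer (human) · Compound – single-point compound testing · Schedule – 5 min incubation before reading · Probe or stimulus – TAMRA-labelled myosin IIA heavy-chain peptide probe, 5 nM · Benchmarks – neutral control DMSO, positive control TFP · Medium – Calcium-containing HEPES buffer, pH 7.2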
A number is an active result. Sampled rows, rich in hits. Any-hit rate of the full collection: about 2.4%.

`CN(C)C1=NCC(CSC(=N)N)S1` (stereo unspecified) gave CASP6 VEID inh inactive, Ecoli rRNA inh -37, ARNT TACC3 PPI inactive and S100A4 inh HTS inactive.
Screening Cc1ccc(OCCC(=O)OCC(=O)c2c(N)n(CC(C)C)c(=O)n(C)c2=O)cc1 returned CASP6 VEID inh inactive, Ecoli rRNA inh inactive, PGC1a acetyl inh inactive, ERAP1 inh inactive, ARNT TACC3 PPI inactive and S100A4 inh HTS inactive.
Screening COc1cc(CN2CCc3ccccc3C2)cc([N+](=O)[O-])c1O returned CASP6 VEID inh 47.4, Ecoli rRNA inh inactive, PGC1a acetyl inh inactive, ERAP1 inh inactive, ARNT TACC3 PPI inactive and S100A4 inh HTS inactive.
`S=c1[nH]nc(-c2ccccn2)n1/N=C/c1cccc(Cl)c1` gave CASP6 VEID inh inactive, Ecoli rRNA inh inactive, ERAP1 inh inactive, ARNT TACC3 PPI 61 and S100A4 inh HTS inactive.
`CCCCCCCCC(=O)O` gave PGC1a acetyl inh 66.
For COc1ccc(/C=N/Nc2nnc(C)n2N)cc1OC the results were CASP6 VEID inh inactive, Ecoli rRNA inh inactive, PGC1a acetyl inh inactive, ERAP1 inh inactive, ARNT TACC3 PPI 54.3 and S100A4 inh HTS inactive.
`COc1ccc(C(=O)On2c(-c3ccc(Br)cc3)nc3ccccc3c2=O)cc1` gave CASP6 VEID inh inactive, Ecoli rRNA inh inactive, PGC1a acetyl inh inactive, ERAP1 inh inactive and S100A4 inh HTS inactive.
For c1cc[n+](CCC[n+]2ccccc2)cc1 the results were CASP6 VEID inh inactive, Ecoli rRNA inh inactive, PGC1a acetyl inh inactive, ERAP1 inh 110.1, ARNT TACC3 PPI inactive and S100A4 inh HTS inactive.
For CCNC(=O)[C@H]1[C@H](CO)[C@H]2Cn3c(ccc(-c4cccnc4)c3=O)[C@H]2N1Cc1ccccc1 the results were CASP6 VEID inh inactive, Ecoli rRNA inh inactive, PGC1a acetyl inh inactive, ERAP1 inh inactive, ARNT TACC3 PPI inactive and S100A4 inh HTS inactive.
`C[C@H](CO)N1C[C@H](C)[C@@H](CN(C)C(=O)Cc2ccccc2)Oc2ncc(C#Cc3ccccc3F)cc2C1=O` gave CASP6 VEID inh inactive, Ecoli rRNA inh inactive, PGC1a acetyl inh inactive, ERAP1 inh inactive, ARNT TACC3 PPI inactive and S100A4 inh HTS inactive.
For CC(=O)N(C)C[C@@H]1Oc2ncc(C#C[C@H](C)O)cc2C(=O)N([C@@H](C)CO)C[C@H]1C the results were CASP6 VEID inh inactive, Ecoli rRNA inh inactive, PGC1a acetyl inh inactive, ERAP1 inh inactive, ARNT TACC3 PPI inactive and S100A4 inh HTS inactive.
CN(C)c1cc(Cl)c2nonc2c1N was read as CASP6 VEID inh 99.2, Ecoli rRNA inh inactive, PGC1a acetyl inh inactive, ARNT TACC3 PPI inactive and S100A4 inh HTS inactive.
Screening CSCCC(NC(=O)c1ccccc1)C(=O)NCCCSc1ccccc1 (stereo unspecified) returned CASP6 VEID inh inactive, Ecoli rRNA inh -22.7, ERAP1 inh inactive, ARNT TACC3 PPI inactive and S100A4 inh HTS inactive.
Screening CCOc1cccc(N)c1 returned PGC1a acetyl inh inactive.
For Cc1ccc(C2CC(=O)C=C(NCC(C)C)C2)cc1 (stereo unspecified) the results were CASP6 VEID inh inactive, Ecoli rRNA inh inactive, PGC1a acetyl inh inactive, ERAP1 inh inactive, ARNT TACC3 PPI inactive and S100A4 inh HTS inactive.
`CC1Sc2ccc(C(=O)Nc3ncccc3O)cc2NC1=O` (stereo unspecified) gave CASP6 VEID inh inactive, Ecoli rRNA inh inactive, ERAP1 inh inactive, ARNT TACC3 PPI inactive and S100A4 inh HTS inactive.
Screening Cc1ccc(S(=O)(=O)NCC[C@@H]2CC[C@H](NC(=O)Nc3cccc(F)c3)[C@@H](CO)O2)cc1 returned CASP6 VEID inh inactive, Ecoli rRNA inh inactive, PGC1a acetyl inh inactive, ERAP1 inh inactive, ARNT TACC3 PPI inactive and S100A4 inh HTS 73.
`CC(C)CC#Cc1ccc([C@@H]2[C@@H](CO)N3C(=O)CN(C(=O)c4ccc5c(c4)OCO5)C[C@@H]23)cc1` gave Ecoli rRNA inh inactive.
Screening O=C1CN(Cc2ccc(F)cc2)C[C@@H]2[C@@H](c3ccc(-c4ccccc4F)cc3)[C@H](CO)N12 returned CASP6 VEID inh inactive, Ecoli rRNA inh inactive, PGC1a acetyl inh inactive, ERAP1 inh inactive and S100A4 inh HTS 112.
CCc1nnc(N/N=C/c2ccccc2Cl)n1N was read as PGC1a acetyl inh 72 and ARNT TACC3 PPI inactive.
Screening O=C(Nc1ccccc1F)N1CC(=O)N2[C@H](CO)[C@H](c3ccc(-c4ccccc4)cc3)[C@@H]2C1 returned CASP6 VEID inh inactive, Ecoli rRNA inh inactive, PGC1a acetyl inh inactive, ERAP1 inh inactive and S100A4 inh HTS inactive.
Screening C/C=C/c1cccc(-c2nc(C(=O)NCCN3CCCCC3)cc3c2[C@H](CCO)N([S@@](=O)C(C)(C)C)C3)c1 returned Ecoli rRNA inh inactive.
For COc1ccccc1CCC(=O)Nc1ccc2c(c1)CN(CCCn1cccn1)CC2 the results were CASP6 VEID inh 99, Ecoli rRNA inh inactive, PGC1a acetyl inh inactive, ERAP1 inh inactive, ARNT TACC3 PPI inactive and S100A4 inh HTS inactive.
COc1ccccc1N1CCN(c2ncc(C(=O)N3CCN(c4cccc(Cl)c4)CC3)c3ccccc23)CC1 was read as CASP6 VEID inh inactive, Ecoli rRNA inh inactive, PGC1a acetyl inh inactive, ERAP1 inh inactive, ARNT TACC3 PPI inactive and S100A4 inh HTS inactive.
Screening COc1cccc(NC(=O)N2CC3(C2)[C@H](c2ccccc2)[C@@H](CO)N3C(=O)C2CCCC2)c1 returned CASP6 VEID inh inactive, Ecoli rRNA inh inactive, PGC1a acetyl inh inactive, ERAP1 inh inactive and S100A4 inh HTS inactive.
Screening Cc1ccc2nc(-c3cccnc3)c(Nc3ccccc3C)n2c1 returned CASP6 VEID inh inactive, Ecoli rRNA inh inactive, PGC1a acetyl inh inactive, ARNT TACC3 PPI inactive and S100A4 inh HTS inactive.
Screening Cc1[nH]nc2ncc(C(=O)c3ccccc3O)cc12 returned PGC1a acetyl inh 45 and ARNT TACC3 PPI inactive.
For COc1ccc(-c2nc3ccc(C)cn3c2CC2CCCCC2)cc1OC the results were CASP6 VEID inh inactive, Ecoli rRNA inh -29.4, PGC1a acetyl inh inactive, ERAP1 inh inactive and S100A4 inh HTS inactive.
O=C(O)c1ccc(Cl)cc1NC(=O)C1CCN(S(=O)(=O)c2cccs2)CC1 was read as CASP6 VEID inh inactive, Ecoli rRNA inh -18, PGC1a acetyl inh inactive, ERAP1 inh inactive and S100A4 inh HTS inactive.
`CCN(C(=O)COC(=O)/C=C/c1ccco1)C1CCCCC1` gave CASP6 VEID inh 57, Ecoli rRNA inh inactive, PGC1a acetyl inh inactive, ERAP1 inh inactive and S100A4 inh HTS inactive.
For C[C@H]1CN([C@@H](C)CO)C(=O)Cc2cc(NC(=O)Nc3ccc(F)cc3)ccc2O[C@@H]1CN(C)CC1CCCCC1 the results were CASP6 VEID inh inactive, Ecoli rRNA inh inactive, ERAP1 inh inactive, ARNT TACC3 PPI inactive and S100A4 inh HTS inactive.
